6 compounds from ChEMBL document CHEMBL3102763, “Synthesis, radiosynthesis and first in vitro evaluation of novel PET-tracers for the dopamine transporter: [(11)C]IPCIT and [(18)F]FE@IPCIT” (Bioorg Med Chem, 2013) can be followed below.

Molecules are shown by their SMILES.

In data set [1] the target is T1, Sodium-dependent serotonin transporter (Homo sapiens, UniProt P31645). Briefly: Binding affinity to SERT (unknown origin). An outline of the steps:
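Human SERT membranes (9 µg protein/unit) in 100 mM NaCl, 50 mM Tris-HCl pH 7.4, with [3H]imipramine as radioligand. Run as the DAT competition assay: 2 h incubation, centrifugation at about 40,000g and β-scintillation counting. IC50 and Ki are derived from competition plots.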

Data set [2] has as its target T2, Sodium-dependent noradrenaline transporter (Homo sapiens, UniProt P23975). Briefly: Binding affinity to NET (unknown origin). An outline of the steps: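 Human NET membranes (3 µg protein/unit) in 100 mM NaCl, 50 mM Tris-HCl pH 7.4, with [3H]nisoxetine as radioligand. Run as the DAT competition assay: 2 h incubation, centrifugation at about 40,000g and β-scintillation counting. IC50 and Ki are derived from competition plots.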

Data set [3] concerns the target T3, Sodium-dependent dopamine transporter (Homo sapiens, UniProt Q01959). Briefly: Binding affinity to DAT (unknown origin). An outline of the steps:
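Competition binding on human DAT-expressing membranes (12.7 µg protein/unit) in 50 mM Tris-HCl, 100 mM NaCl, pH 7.4. The radioligand was ³H-WIN 35,428, added from a 3 nM solution. Non-specific binding was defined with 10 µM GBR 12909. After 2 h incubation, membranes were pelleted at about 40,000g and washed with ice-cold buffer, then counted by β-scintillation. IC50/Ki came from competition plots: three assays, each in triplicate.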

The test system of the next data set is CES1b/CES1c/CES2. Briefly: Metabolic stability assessed as human CES1b/CES1c/CES2-mediated hydrolysis measuring compound remaining after 60 mins by radio-HPLC analysis. Conditions: human carboxylesterases CES1b, CES1c and CES2, read-out: Stability. The data set is classed as ADME. An outline of the steps: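 A 1/1/1 mixture (20 µL) of human CES1b, CES1c and CES2 (each 5 mg/mL) is diluted with 270 µL phosphate buffer pH 7.4. Radiotracer (6 µL) is incubated in it, quenched with MeOH/ACN (10/1) and centrifuged. Supernatants are analysed by radio-HPLC for percent intact tracer.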

Data set [4] is described as follows: Metabolic stability in human plasma assessed as compound remaining after 1 hr by radio-HPLC analysis. The data set is classed as ADME, cell-free. Conditions: read-out: Stability. An outline of the steps: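 Radiotracer (10 µL) incubated in 500 µL pooled Li-heparin human plasma at 37 °C for up to 60 min, with ethanol kept at or below 2% final. Aliquots are quenched with one volume of ice-cold MeOH/ACN (10/1) and centrifuged (23,000g, 4 min, 5 °C). Supernatants are analysed by radio-HPLC for percent […].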

Data set [5] is described as follows: Drug metabolism in human liver microsomes after 1 hr by radio-HPLC analysis relative to control. It is filed as ADME. Conditions: read-out: Drug metabolism. An outline of the steps:
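Pooled human liver microsomes are preincubated 5 min at 37 °C in pH 7.4 phosphate buffer with an NADPH-generating system. Formulated radiotracer (6 µL) is then added in 300 µL final volume, with ethanol at or below 2%. Incubations are quenched with one volume MeOH/ACN (10/1), vortexed and centrifuged. Supernatants are analysed by radio-HPLC for percent intact tracer.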

Data set [6] in a line: Lipophilicity, log D of the compound. The data set is classed as physicochemical. Conditions: octanol/water. An outline of the steps:
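HPLC method on a short polymeric ODP-50 column, with toluene and triphenylene co-injected as standards of known logD and k'. A linear gradient runs from 10% MeOH/90% 25 mM phosphate buffer to 100% methanol over 9.4 min at 1.5 mL/min.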

Data set [7] concerns the target T1, Sodium-dependent serotonin transporter. As to the kind of experiment: Displacement of [3H][…] from human SERT after 2 hrs by liquid scintillation counting analysis. In general terms: In a radioligand displacement assay an active substance lowers the binding of a labelled ligand.
Data set [8] addresses T2, Sodium-dependent noradrenaline transporter. Briefly: Displacement of [3H][…] from human NET after 2 hrs by liquid scintillation counting analysis.
The target in data set [9] is T3, Sodium-dependent dopamine transporter. As to the kind of experiment: Displacement of [3H]WIN35428 from human DAT after 2 hrs by liquid scintillation counting analysis. An outline of the steps: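 Competition binding on human DAT membranes (12.7 µg protein/unit) in 100 mM NaCl, 50 mM Tris-HCl pH 7.4, with [3H]WIN 35,428 added as a 3 nM solution. Nonspecific binding defined with 10 µM GBR 12909. After 2 h incubation, bound label is pelleted at about 40,000g, washed twice with ice-cold buffer and counted by β-scintillation. IC50 and Ki come from competition plots, three assays each in triplicate.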

For data set [10], the species on record is Homo sapiens. As to the kind of experiment: Selectivity ratio of Ki for human NET to Ki for human DAT. An outline of the steps:
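Ratio of Ki values from competition binding on human NET membranes ([3H]nisoxetine) and human DAT membranes ([3H]WIN 35,428). Both were measured in 100 mM NaCl, 50 mM Tris-HCl pH 7.4 with 2 h incubation and scintillation counting.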

The species named for data set [11] is Homo sapiens. As to the kind of experiment: Selectivity ratio of Ki for human SERT to Ki for human DAT. An outline of the steps:
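Ratio of Ki values from competition binding on human SERT membranes ([3H]imipramine) and human DAT membranes ([3H]WIN 35,428). Both were measured in 100 mM NaCl, 50 mM Tris-HCl pH 7.4 with 2 h incubation and scintillation counting.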

T3 sequence (Q01959 whole entry): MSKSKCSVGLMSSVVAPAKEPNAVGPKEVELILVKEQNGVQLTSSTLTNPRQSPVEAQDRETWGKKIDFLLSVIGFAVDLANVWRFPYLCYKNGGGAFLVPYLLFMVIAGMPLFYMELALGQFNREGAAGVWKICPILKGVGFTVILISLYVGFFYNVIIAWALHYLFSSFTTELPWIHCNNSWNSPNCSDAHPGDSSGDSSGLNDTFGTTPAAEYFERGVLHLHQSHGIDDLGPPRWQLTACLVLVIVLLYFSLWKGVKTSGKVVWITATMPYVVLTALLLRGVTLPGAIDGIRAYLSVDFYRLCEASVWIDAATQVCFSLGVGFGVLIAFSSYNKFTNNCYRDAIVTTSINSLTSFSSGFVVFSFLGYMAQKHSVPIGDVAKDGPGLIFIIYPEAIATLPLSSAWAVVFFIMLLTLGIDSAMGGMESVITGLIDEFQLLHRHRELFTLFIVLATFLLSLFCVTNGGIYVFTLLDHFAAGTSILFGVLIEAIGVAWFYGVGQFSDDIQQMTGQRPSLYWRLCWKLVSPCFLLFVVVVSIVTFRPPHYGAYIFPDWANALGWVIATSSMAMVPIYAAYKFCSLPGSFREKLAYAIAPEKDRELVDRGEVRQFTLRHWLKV
T2 sequence (P23975 whole entry): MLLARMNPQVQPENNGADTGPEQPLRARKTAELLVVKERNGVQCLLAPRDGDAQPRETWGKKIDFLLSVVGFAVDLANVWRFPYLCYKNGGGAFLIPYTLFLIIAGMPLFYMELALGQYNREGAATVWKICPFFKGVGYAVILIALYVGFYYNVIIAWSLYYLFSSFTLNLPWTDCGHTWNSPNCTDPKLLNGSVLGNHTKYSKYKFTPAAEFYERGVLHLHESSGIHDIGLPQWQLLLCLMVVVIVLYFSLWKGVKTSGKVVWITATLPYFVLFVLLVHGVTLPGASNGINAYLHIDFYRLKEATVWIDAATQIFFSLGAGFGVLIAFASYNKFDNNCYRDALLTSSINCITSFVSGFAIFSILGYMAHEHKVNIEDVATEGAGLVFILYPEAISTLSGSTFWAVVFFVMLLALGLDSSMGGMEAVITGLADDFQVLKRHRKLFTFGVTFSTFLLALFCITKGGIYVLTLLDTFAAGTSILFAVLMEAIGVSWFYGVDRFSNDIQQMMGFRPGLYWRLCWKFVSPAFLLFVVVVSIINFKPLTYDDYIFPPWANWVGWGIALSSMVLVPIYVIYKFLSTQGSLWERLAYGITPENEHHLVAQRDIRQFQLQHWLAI
T1 sequence (P31645 whole entry): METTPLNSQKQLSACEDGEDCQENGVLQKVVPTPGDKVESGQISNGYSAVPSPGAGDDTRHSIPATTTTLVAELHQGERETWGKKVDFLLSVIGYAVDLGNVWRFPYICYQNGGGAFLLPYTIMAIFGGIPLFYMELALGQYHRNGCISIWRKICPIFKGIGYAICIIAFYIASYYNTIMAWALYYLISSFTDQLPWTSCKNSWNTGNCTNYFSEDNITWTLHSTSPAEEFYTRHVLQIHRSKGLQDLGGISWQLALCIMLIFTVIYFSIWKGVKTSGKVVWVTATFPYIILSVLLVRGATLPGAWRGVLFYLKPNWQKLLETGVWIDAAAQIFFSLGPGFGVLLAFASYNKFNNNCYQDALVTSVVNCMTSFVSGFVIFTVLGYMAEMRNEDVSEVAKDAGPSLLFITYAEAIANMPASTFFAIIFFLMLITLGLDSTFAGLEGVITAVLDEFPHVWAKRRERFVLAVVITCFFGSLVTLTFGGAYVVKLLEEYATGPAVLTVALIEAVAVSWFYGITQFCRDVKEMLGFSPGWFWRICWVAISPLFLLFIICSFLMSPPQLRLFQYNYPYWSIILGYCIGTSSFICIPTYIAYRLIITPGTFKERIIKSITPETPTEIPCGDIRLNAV

Turning to `COC(=O)[C@H]1[C@@H](c2ccc(I)cc2)C[C@@H]2CC[C@H]1N2C`, the Ki in data set [1] worked out at 0.0292 µM; in data set [2], 0.0328 µM; in data set [3] it was 0.00634 µM.

For the compound `O=C(OCC[18F])[C@H]1[C@@H](c2ccc(I)cc2)C[C@@H]2CC[C@H]1N2C/C=C/I`, the figures for the remaining at 1 h (in the data set with CES1b/CES1c/CES2; in data set [4]) were 92% and 100%, respectively. Further, the metabolised at 1 h in data set [5] was determined as 71.6%.

For `O=C(O)[C@H]1[C@@H](c2ccc(I)cc2)C[C@@H]2CC[C@H]1N2C/C=C/I`, the logD in data set [6] amounted to 0.8. Further, the Ki in data set [7] came to 0.0714 µM; in data set [8], 0.785 µM; in data set [9], 0.037 µM.

On to `COC(=O)[C@H]1[C@@H](c2ccc(I)cc2)C[C@@H]2CC[C@H]1N2C/C=C/I`, for which the remaining at 1 h with CES1b/CES1c/CES2 came out at 92%; in data set [4], 100%. The compound further came in with a pH-dependent lipophilicity (logD) in data set [6] of 5.29. Moreover, the Ratio Ki in the data set filed under Homo sapiens [10] worked out at 11. In addition, the Ki in data set [7] amounted to 0.0015 µM; in data set [8] it was 0.02 µM; in data set [9], 0.00172 µM. Also, the metabolised at 1 h in [5] was found to be 46.4%.

As to `COC(=O)[C@H]1[C@@H](c2ccc(C)cc2)C[C@@H]2CC[C@H]1N2C/C=C/I`, the Ki in data set [1] is 0.5 µM; in [2], over 1 µM.

In [6], `O=C(OCCF)[C@H]1[C@@H](c2ccc(I)cc2)C[C@@H]2CC[C@H]1N2C/C=C/I` displayed a log distribution coefficient (logD) of 5.39. Also, the results for the Ratio Ki in the data set listed under Homo sapiens [11] and in the data set filed under Homo sapiens [10] were 1.8 and 115, respectively. For the same compound, the Ki in [7] came to 0.0024 µM; in [8], 0.153 µM; in [9], 0.00133 µM.

In general, Ki refers to a measure of affinity in units of concentration, obtained from inhibition or displacement. A higher Ki goes with lower affinity. The logD is the decadic logarithm of the distribution of all forms, ionised or not, between an organic phase and buffer at a given pH. Higher therefore signals a more lipophilic compound.
